The values that follow come from ChEMBL document CHEMBL1121475, “Inhibitors of indoleethylamine N-methyltransferase. Derivatives of 3-methyl-2-thiazolidinimine. In vitro, in vivo, and metabolic studies” (J Med Chem, 1980).

Common to all, as to assay type: ADME, organism-based
Data set [1] deals with Oryctolagus cuniculus. Put plainly: 100 mg/kg of [14C]- radiolabeled compound was orally (gavage) injected in rabbit1plasma, and radioactivity content in feces was estimated. Conditions: rabbit, in vivo, po. The method, boiled down: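 Rabbit given 100 mg/kg [14C]-labelled drug by gavage, 204.6 dpm/μg, in water/0.1 N HCl at 6.66 mg/mL. Rabbit 1 was killed at 2 h and liver, lung, kidney and blood taken; tissue values are μg equivalents/g and tissue:plasma ratio. Rabbit 3 was kept for urine (0-24, 24-48, 48-72 h) and feces (0-48 h), expressed as % of dose.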

For data set [2], the system named is Oryctolagus cuniculus. The data set can be described thus: Radioactivity measurements were performed following oral administration of the 100 mg/kg in rabbit 5 after 2 hr in plasma. On the set-up: dose 100 mg/kg, route oral. The following applies: in vivo. The method, boiled down:
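Male rabbits (900-1060 g) received [14C]-labelled parent amide, 100 mg/kg (251.7 dpm/μg, pH about 4.5), by gavage. At 2 or 6 h they were killed by air injection into the ear vein. Blood was drawn by cardiac puncture; brain and lung were homogenized in water (1 g = 10 mL). Radioactivity is expressed as μg equivalents of parent per g or mL.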

For data set [3], the system named is Oryctolagus cuniculus. The data set can be described thus: Evaluation of formation of 3-Methyl-thiazolidin-2-ylideneamine from the radiolabeled compound, orally administered, from rabbit 1,2 kidney was analyzed by Gas-liquid chromatographic analysis. Conditions: in vivo, po. In short, it runs like this:
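Rabbit 1 was given [14C]-labelled parent amide, 100 mg/kg (204.6 dpm/μg), orally by gavage and killed 2 h later. Urine (0-2 h), blood, liver, lung and kidney were collected. Samples were extracted, trimethylsilylated with BSA/pyridine at 70 °C for 12-16 h, and run by GLC on 3% OV-210 at 95 °C against the internal standard 3-ethyl-2-thiazolidinimine. Output is % of radioactivity present as the metabolite, mean of two determinations.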

The subject of data set [4] is Oryctolagus cuniculus. Put plainly: Evaluation of formation of 3-Methyl-thiazolidin-2-ylideneamine from the radiolabeled compound, orally administered, from rabbit 2 urine was analyzed at 0-2 hr by Gas-liquid chromatographic analysis. The following applies: in vivo, po, in the assay text read “0-4 hr” for “0-2 hr”. The method, boiled down:
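Rabbit 2 was gavaged twice with [14C]-labelled parent amide, 100 mg/kg each dose (204.6 dpm/μg), 2 h apart, and killed 2 h after the second dose. Urine (0-4 h), blood, liver, lung and kidney were taken. The metabolite was measured by GLC of trimethylsilyl derivatives (3% OV-210, 95 °C, internal standard 3-ethyl-2-thiazolidinimine). Values are % of radioactivity as metabolite, mean of two determinations.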

Take `CN1CCS/C1=N\C(=O)CCC(=O)/N=C1/SCCN1C`: the Plasma concentration with Oryctolagus cuniculus [1] was 23.5 µg/g. In addition, in the data set on Oryctolagus cuniculus [2], the Radioactivity level came out at 14.2 µg/mL. The results for the Radioactivity in the data set on Oryctolagus cuniculus [3] and in the data set on Oryctolagus cuniculus [4] were 72.8% and 44.7%, respectively.
